Here are results for 50 compounds from ChEMBL document CHEMBL5360632, “Quinazolinone Compounds Have Potent Antiviral Activity against Zika and Dengue Virus” (J Med Chem, 2023).

In general, inhibition refers to the change of the read-out against control, counted positive when it falls.

Series [1] deals with Zika virus. The experiment in a line: Antiviral activity against ZIKV FLR infected in Vero cells assessed as inhibition of viral replication by measuring reduction in cytopathic effect at 10 uM preincubated with compounds for 2 hrs followed by replacement with fresh media containing compounds and measured after 48 hrs by MTT assay relative to control. Format: functional. Conditions: time 50 hrs. The procedure, abridged:
(§1)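 Monolayers of 2 × 10^4 cells/well in DMEM with 2% FBS. Infected at 0.1 MOI together with compound for 2h. Wells washed with PBS, then fresh medium with compound added in duplicate and incubated 48h at 37 °C. Supernatant titred by end-point dilution: half-log dilutions on Vero monolayers in quadruplicate for 5–7 days, CPE by microscope then MTT. TCID50 compared with untreated; EC50 from dose-response fit of ≥2 independent experiments.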
(Cytopathic effects are the visible damage that an infection or toxin causes in cultured cells.)

Series [2] relates to Zika virus. The experiment in a line: Antiviral activity against ZIKV FLR infected in Vero cells assessed as inhibition of viral replication by measuring log reduction in cytopathic effect at 10 uM preincubated with compounds for 2 hrs followed by replacement with fresh media containing compounds and measured after 48 hrs by MTT assay. Format: functional. Conditions: time 50 hrs. The method in brief: as §1

Series [3] concerns Zika virus. The experiment in a line: Antiviral activity against ZIKV FLR infected in Vero cells assessed as inhibition of viral replication by measuring reduction in cytopathic effect at 1 uM preincubated with compounds for 2 hrs followed by replacement with fresh media containing compounds and measured after 48 hrs by MTT assay relative to control. In kind it is functional. Conditions: time 50 hrs. The method in brief: as §1

Another series deals with Vero. The series is described as follows: Cytotoxicity against African green monkey Vero cells at 10 uM. In kind it is toxicity, cell-based. Conditions: chlorocebus sabaeus. The method in brief: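 Vero monolayers in 96-well plates, treated with compound at 10 μM in duplicate for 72 h during the phenotypic anti-ZIKV screen (0.1 MOI ZIKV FLR strain). An MTT assay optionally quantified viable cells.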

The structures appear in SMILES notation.

On to `CC(C)(C)c1cccc(-n2c(/C=C/c3ccc(C(F)(F)F)nc3)nc3ccc(N4CCCCC4)cc3c2=O)c1`, for which, in the series on Zika virus [1], the inhibition at 10 µM stood at 90%.

Consider `COc1cccc(/C=C/c2nc3ccc(N4CCCCC4)cc3c(=O)n2-c2cccc(C(F)(F)F)c2)n1`, for which, in the series with Zika virus [1], the inhibition at 10 µM is 99%.

`COc1cccc(/C=C/c2nc3ccc(N4CCC(N5CCOCC5)CC4)cc3c(=O)n2-c2cccc(C(F)(F)F)c2)n1`: the inhibition at 10 µM in the series on Zika virus [1] stood at 68.4%.

For `COc1ccc2nc(/C=C/c3cccc(OC)n3)n(-c3cccc(C(C)(C)C)c3)c(=O)c2c1`, in the series with Zika virus [1], the inhibition at 10 µM worked out at 0%.

On to `CC(C)(C)c1cccc(-n2c(/C=C/c3ccc(C(F)(F)F)nc3)nc3ccccc3c2=O)c1`, for which the “log(activity)” value in the series on Zika virus [2] turned out to be 0.5. Further, in the series on Zika virus [1], the inhibition at 10 µM is 90%.

Turning to `COc1cccc(CCc2nc3ccc(N4CCCCC4)cc3c(=O)n2-c2cccc(C(C)(C)C)c2)n1`, in the series on Zika virus [1], the inhibition at 10 µM is 0%.

With `Cc1cccc(-n2c(/C=C/c3cccnc3)nc3ccccc3c2=O)c1`, the inhibition at 10 µM in the series on Zika virus [1] was 0%.

As to `COc1cccc(-n2c(/C=C/c3cccnc3)nc3ccccc3c2=O)c1`, the “log(activity)” value in the series on Zika virus [2] is listed as 0.5. The inhibition at 10 µM with Zika virus [1] amounted to 68.4%.

`COc1cccc(-c2ccc3nc(/C=C/c4cccc(OC)n4)n(-c4cccc(C(C)(C)C)c4)c(=O)c3c2)c1`: the inhibition at 10 µM in the series on Zika virus [1] is 0%.

As to `CC(C)(C)c1cccc(-n2c(/C=C/c3ccc4ccccc4c3)nc3ccc(N4CCCCC4)cc3c2=O)c1`, the inhibition at 10 µM in the series with Zika virus [1] came to 99.7%.

As for `COc1cccc(/C=C/c2nc3ccc(-c4ccncc4)cc3c(=O)n2-c2cccc(C(C)(C)C)c2)n1`, the inhibition at 10 µM in the series with Zika virus [1] was 0%.

Regarding `COc1cccc(/C=C/c2nc3ccc(N4CCN(C(=O)OC(C)(C)C)CC4)cc3c(=O)n2-c2cccc(C(C)(C)C)c2)n1`, the inhibition at 10 µM in the series with Zika virus [1] was 99%.

On to `CC(C)(C)c1cccc(-n2c(/C=C/c3ccc(C(F)(F)F)cc3)nc3ccccc3c2=O)c1`, for which, in the series on Zika virus [1], the inhibition at 10 µM was determined as 90%.

In the case of `COc1cccc(-n2c(/C=C/c3cccc(OC)n3)nc3ccc(N4CCOCC4)cc3c2=O)c1`, the inhibition at 10 µM in the series with Zika virus [1] was 99%.

`COc1cccc(/C=C/c2nc3ccc(C4=CCOCC4)cc3c(=O)n2-c2cccc(C(C)(C)C)c2)n1`: the inhibition at 10 µM in the series with Zika virus [1] was determined as 96.8%.

Regarding `O=c1c2ccccc2nc(/C=C/c2cccnc2)n1-c1ccccc1`, the inhibition at 10 µM with Zika virus [1] was determined as 0%.

As for `COc1cccc(/C=C/c2nc3ccc(N4CCCCC4)cc3c(=O)n2-c2cccc(C(C)(C)C)c2)c1`, the inhibition at 1 µM with Zika virus [3] was determined as 68.4%. The inhibition at 10 µM in the series on Zika virus [1] came to 99.9%.

Regarding `CC(C)(C)c1cccc(-n2c(/C=C/c3ccc4ccccc4c3)nc3ccccc3c2=O)c1`, in the series with Zika virus [1], the inhibition at 10 µM came to 68.4%.

In the case of `CC(C)(C)c1ccc(-n2c(/C=C/c3cncnc3)nc3ccccc3c2=O)cc1`, the inhibition at 10 µM in the series with Zika virus [1] is 0%.

Turning to `COc1cccc(/C=C/c2nc3ccc(N4CCCC4)cc3c(=O)n2-c2cccc(C(C)(C)C)c2)n1`, the inhibition at 10 µM in the series on Zika virus [1] came to 68.4%.

As to `COc1cccc(/C=C/c2nc3ccc(Cl)cc3c(=O)n2-c2cccc(C(C)(C)C)c2)n1`, the inhibition at 10 µM in the series with Zika virus [1] was 0%.

As to `CC(C)(C)c1cccc(-n2c(/C=C/c3cccnc3)nc3ccccc3c2=O)c1`, in the series on Zika virus [1], the inhibition at 10 µM was determined as 0%.

For the compound `Cc1ccccc1-n1c(/C=C/c2cccnc2)nc2ccccc2c1=O`, the inhibition at 10 µM in the series with Zika virus [1] was determined as 0%.

On to `COc1cccc(/C=C/c2nc3ccccc3c(=O)n2-c2cccc(C(C)(C)C)c2)c1`, for which the inhibition at 10 µM in the series with Zika virus [1] was 0%.

Consider `CCN(CC)CCCC(C)Nc1ccnc2cc(Cl)ccc12` (stereo not drawn) [CHLOROQUINE], for which, in the series with Zika virus [1], the inhibition at 10 µM was determined as 90%.

For `COc1cc(/C=C/c2nc3ccc(N4CCN(C)CC4)cc3c(=O)n2-c2cccc(C(C)(C)C)c2)cc(OC)c1`, the Activity result in the series with Vero is listed as “Toxic”.

For the compound `COc1cccc(CCc2nc3ccc(N4CCOCC4)cc3c(=O)n2-c2cccc(C(C)(C)C)c2)n1`, the inhibition at 10 µM in the series on Zika virus [1] turned out to be 0%.

With `COc1cccc(/C=C/c2nc3ccc(-c4ccc(N(C)C)cc4)cc3c(=O)n2-c2cccc(C(C)(C)C)c2)n1`, in the series with Zika virus [1], the inhibition at 10 µM turned out to be 96.8%.

Regarding `COc1cccc(/C=C/c2nc3ccc(OC)cc3c(=O)n2-c2cccc(C(C)(C)C)c2)c1`, the inhibition at 10 µM in the series on Zika virus [1] worked out at 0%.

Turning to `COc1cccc(-n2c(/C=C/c3cccc(OC)n3)nc3ccc(N4CCC(N5CCOCC5)CC4)cc3c2=O)c1`, the inhibition at 1 µM in the series with Zika virus [3] came to 68.4%. For the same compound, the inhibition at 10 µM with Zika virus [1] is 99.9%.

`COc1cccc(/C=C/c2nc3ccc(N4CCNCC4)cc3c(=O)n2-c2cccc(C(C)(C)C)c2)n1`: the Activity entry in the series on Vero is “Toxic”.

As for `COc1ncccc1/C=C/c1nc2ccccc2c(=O)n1-c1cccc(C(C)(C)C)c1`, the “log(activity)” value in the series with Zika virus [2] worked out at 0.5. The inhibition at 10 µM with Zika virus [1] came out at 68.4%.

In the case of `COc1cccc(/C=C/c2nc3ccc(N4CCC(N5CCOCC5)CC4)cc3c(=O)n2-c2cccc(C(C)(C)C)c2)n1`, the inhibition at 1 µM in the series on Zika virus [3] was determined as 90%. In addition, the inhibition at 10 µM with Zika virus [1] is 99.9%.

Turning to `COc1cccc(/C=C/c2nc3ccc(-c4ccc(F)cc4)cc3c(=O)n2-c2cccc(C(C)(C)C)c2)n1`, in the series with Zika virus [1], the inhibition at 10 µM turned out to be 99%.

As to `NCc1ccc(-c2ncc(OCC3CCNCC3)nc2-c2ccc(-c3ccoc3)cc2)cc1`, the inhibition at 1 µM in the series on Zika virus [3] came to 68%.

As to `COc1cccc(/C=C/c2nc3ccccc3c(=O)n2-c2cccc(C(C)(C)C)c2)n1`, the inhibition at 10 µM in the series with Zika virus [1] turned out to be 0%.

Turning to `CC(C)(C)c1cccc(-n2c(/C=C/c3ccncc3)nc3ccccc3c2=O)c1`, the inhibition at 10 µM in the series on Zika virus [1] came to 68.4%.

Turning to `COc1cccc(/C=C/c2nc3ccc(-c4ccc(N5CCCC5)cc4)cc3c(=O)n2-c2cccc(C(C)(C)C)c2)n1`, the inhibition at 10 µM in the series with Zika virus [1] worked out at 96.8%.

`COc1cccc(/C=C/c2nc3ccc(N4CCN(C)CC4)cc3c(=O)n2-c2cccc(C(C)(C)C)c2)n1`: the Activity result in the series with Vero is “Toxic”.

In the case of `COc1cccc(/C=C/c2nc3ccc(N4CCN(C(=O)OC(C)(C)C)CC4)cc3c(=O)n2-c2cccc(C(C)(C)C)c2)c1`, the inhibition at 10 µM in the series on Zika virus [1] came to 99%.

As for `COc1cccc(/C=C/c2nc3ccc(N4CCC(N5CCOCC5)CC4)cc3c(=O)n2-c2cccc(C)c2)n1`, the inhibition at 1 µM in the series with Zika virus [3] was found to be 0%. The inhibition at 10 µM in the series with Zika virus [1] was 99.9%.

On to `CC(C)(C)c1ccc(-n2c(/C=C/c3cccnc3)nc3ccccc3c2=O)cc1`, for which the inhibition at 10 µM in the series with Zika virus [1] turned out to be 0%.

For `CC(C)(C)c1cccc(-n2c(/C=C/c3cncnc3)nc3ccccc3c2=O)c1`, in the series with Zika virus [1], the inhibition at 10 µM was 68.4%.

As for `COc1cccc(/C=C/c2nc3ccc(N4CCOCC4)cc3c(=O)n2-c2cccc(C)c2)n1`, in the series on Zika virus [1], the inhibition at 10 µM worked out at 90%.

As for `CC(C)(C)c1cccc(-n2c(/C=C/c3ccncc3)nc3ccc(N4CCCCC4)cc3c2=O)c1`, the inhibition at 10 µM in the series with Zika virus [1] came to 68.4%.

With `CC(C)(C)c1ccc(-n2c(/C=C/c3cncc(Br)c3)nc3ccccc3c2=O)cc1`, the inhibition at 10 µM in the series with Zika virus [1] came out at 0%.

With `COc1ccccc1/C=C/c1nc2ccccc2c(=O)n1-c1cccc(C(C)(C)C)c1`, the inhibition at 10 µM with Zika virus [1] was found to be 0%.

On to `CC(C)(C)c1cccc(-n2c(/C=C/c3ccccc3)nc3ccccc3c2=O)c1`, for which, in the series on Zika virus [1], the inhibition at 10 µM was found to be 0%.

With `COc1cccc(/C=C/c2nc3ccc(N4CCOCC4)cc3c(=O)n2-c2cccc(C(F)(F)F)c2)n1`, in the series on Zika virus [1], the inhibition at 10 µM was found to be 0%.

Take `COc1cccc(/C=C/c2nc3ccc(N4CCCCC4)cc3c(=O)n2-c2cccc(C)c2)n1`: in the series with Zika virus [3], the inhibition at 1 µM is 0%. Besides, in the series on Zika virus [1], the inhibition at 10 µM was 99.9%.
